Reference: ChEMBL document CHEMBL3259672, “Design, synthesis, and biological evaluation of O-2-modified indenoisoquinolines as dual topoisomerase I-tyrosyl-DNA phosphodiesterase I inhibitors” (J Med Chem, 2014)
Activity calls are given as the source filed them. The calls are words filed in the database; no cut-off is given here.

What was measured:
[1] = biological target: Tyrosyl-DNA phosphodiesterase 1 (Homo sapiens, UniProt Q9NUW8); assay: Inhibition of recombinant TDP1(unknown origin) using 5'-[32P]-single stranded N14Y DNA oligonucleotide after 15 mins by […]
In short: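 A 5′-32P-labeled single-stranded oligonucleotide with 3′ phosphotyrosine (N14Y) was incubated with 5 pM recombinant TDP1 for 15 min at room temperature. Loss of the N14P product band on the gel marks inhibition.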

[2] = biological target: T1, DNA topoisomerase 1 (Homo sapiens) (UniProt P11387); assay: Inhibition of human recombinant topoisomerase 1-mediated 117 bp DNA cleavage by agarose gel electrophoresis; conditions: in the assay text read “denaturing PAGE” for “agarose gel electrophoresis”
T1 sequence (whole entry): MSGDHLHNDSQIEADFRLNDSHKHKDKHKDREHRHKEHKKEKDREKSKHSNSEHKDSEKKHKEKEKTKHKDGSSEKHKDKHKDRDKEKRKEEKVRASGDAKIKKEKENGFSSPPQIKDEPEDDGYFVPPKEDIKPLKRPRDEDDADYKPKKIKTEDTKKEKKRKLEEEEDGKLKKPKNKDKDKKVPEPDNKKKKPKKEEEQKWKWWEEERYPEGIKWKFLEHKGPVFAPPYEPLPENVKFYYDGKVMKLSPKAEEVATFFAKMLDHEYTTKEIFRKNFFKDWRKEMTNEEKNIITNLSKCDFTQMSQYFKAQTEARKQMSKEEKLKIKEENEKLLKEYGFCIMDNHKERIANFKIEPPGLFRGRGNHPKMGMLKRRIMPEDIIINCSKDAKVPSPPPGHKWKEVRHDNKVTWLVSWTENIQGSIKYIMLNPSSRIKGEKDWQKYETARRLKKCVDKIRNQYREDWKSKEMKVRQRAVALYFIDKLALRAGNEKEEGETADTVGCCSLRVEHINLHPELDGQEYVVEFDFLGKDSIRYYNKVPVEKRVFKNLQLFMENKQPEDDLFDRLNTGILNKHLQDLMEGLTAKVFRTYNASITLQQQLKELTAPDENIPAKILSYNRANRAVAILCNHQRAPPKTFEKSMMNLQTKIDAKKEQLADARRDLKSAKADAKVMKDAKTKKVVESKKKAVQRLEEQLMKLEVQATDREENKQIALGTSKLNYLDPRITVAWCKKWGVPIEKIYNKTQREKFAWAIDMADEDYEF
In short: (§1)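 Human recombinant Top1 was purified from baculovirus. Compound was tested at 0.1, 1, 10 and 100 μM for 20 min at 25 °C. Reactions were stopped with SDS (0.5% final) and run on 20% denaturing PAGE with phosphoimager read-out. Activity was graded semiquantitatively.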

DU-145 = assay: Growth inhibition of human DU145 cells after 48 hrs by SRB assay; type: functional; conditions: DU-145, 48 h
In short: (§2)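 NCI60 screen. Cells were exposed to 100, 10, 1, 0.1 and 0.01 μM for 48 h, then stained with sulforhodamine B and read by optical density. Percent growth relative to control was plotted against log concentration. […] Where a standard error is given, values are the mean of two determinations.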

SN12C = assay: Growth inhibition of human SN12C cells after 48 hrs by SRB assay; type: functional; in short: as §2
[3] = Growth inhibition of human UACC62 cells after 48 hrs by SRB assay; type: functional; conditions: UACC-62, 48 h; in short: as §2
[4] = Growth inhibition of human OVCAR3 cells after 48 hrs by SRB assay; type: functional; conditions: OVCAR-3, 48 h; in short: as §2
[5] = Growth inhibition of human SF539 cells after 48 hrs by SRB assay; type: functional; conditions: SF-539, 48 h; in short: as §2
HCT-116 = assay: Growth inhibition of human HCT116 cells after 48 hrs by SRB assay; type: functional; conditions: HCT-116, 48 h; in short: as §2
HOP-62 = assay: Growth inhibition of human HOP62 cells after 48 hrs by SRB assay; type: functional; conditions: HOP-62, 48 h; in short: as §2
MCF7 = assay: Growth inhibition of human MCF7 cells after 48 hrs by SRB assay; type: functional; conditions: MCF7, 48 h; in short: as §2
[6] = biological target: T1, DNA topoisomerase 1 (Homo sapiens); assay: Inhibition of human recombinant topoisomerase 1-mediated 117 bp DNA cleavage at 0.1 to 100 uM by agarose gel electrophoresis; conditions: in the assay text read “denaturing PAGE” for “agarose gel electrophoresis”; in short: as §1

Sequence of Tyrosyl-DNA phosphodiesterase 1 (Q9NUW8 whole entry): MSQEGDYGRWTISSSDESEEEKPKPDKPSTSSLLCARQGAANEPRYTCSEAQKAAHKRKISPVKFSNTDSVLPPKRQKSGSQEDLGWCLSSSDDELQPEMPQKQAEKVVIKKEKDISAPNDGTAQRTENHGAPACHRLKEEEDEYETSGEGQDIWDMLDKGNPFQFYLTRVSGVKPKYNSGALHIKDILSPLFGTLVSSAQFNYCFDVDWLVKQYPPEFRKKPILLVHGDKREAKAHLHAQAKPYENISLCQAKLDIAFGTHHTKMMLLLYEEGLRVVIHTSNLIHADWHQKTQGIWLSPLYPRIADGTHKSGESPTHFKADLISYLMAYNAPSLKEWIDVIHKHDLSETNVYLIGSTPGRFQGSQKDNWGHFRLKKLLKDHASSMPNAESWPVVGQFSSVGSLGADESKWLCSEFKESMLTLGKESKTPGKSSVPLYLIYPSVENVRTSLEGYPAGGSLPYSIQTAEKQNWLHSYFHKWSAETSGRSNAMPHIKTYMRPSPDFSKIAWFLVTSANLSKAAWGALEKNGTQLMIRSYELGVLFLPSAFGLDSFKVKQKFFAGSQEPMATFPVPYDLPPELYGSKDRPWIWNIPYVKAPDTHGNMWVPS

IC50 [1] | inhibition [2] | GI50 (DU-145) | GI50 (HCT-116) | GI50 (MCF7) | inhibition [1] | inhibition [6] | Compound | GI50 (SN12C) | GI50 [3] | GI50 [4] | GI50 [5] | GI50 (HOP-62)
> 111000 nM | Active | 900 nM | 1100 nM | 400 nM | – | – | COC(=O)COc1cc2c3c(n(CCCN4CCOCC4)c(=O)c2cc1OC)-c1cc2c(cc1C3=O)OCO2 | 800 nM | 1000 nM | 5800 nM | 100 nM | 100 nM
> 111000 nM | inactive | < 10 nM | – | < 10 nM | – | – | C=CCOc1cc2c3c(n(CCCN4CCOCC4)c(=O)c2cc1OC)-c1cc2c(cc1C3=O)OCO2 | < 10 nM | < 10 nM | 300 nM | 10 nM | < 10 nM
– | Active | 300 nM | 390 nM | 100 nM | – | – | COc1cc2c(=O)n(CCCN3CCOCC3)c3c(c2cc1O)C(=O)c1cc2c(cc1-3)OCO2 | 200 nM | 300 nM | 900 nM | 300 nM | 300 nM
> 111000 nM | inactive | – | – | – | – | – | COc1cc2c(=O)n(CCCN3CCOCC3)c3c(c2cc1OCC(=O)NN)C(O)c1cc2c(cc1-3)OCO2 (configuration not stated) | – | – | – | – | –
– | – | 37000 nM | 35000 nM | – | – | – | COc1cc2c3c(n(C)c(=O)c2cc1OC)-c1cc2c(cc1C3=O)OCO2 | 68000 nM | 4200 nM | 73000 nM | – | 1300 nM
– | inactive | 300 nM | – | – | – | – | COc1cc2c(=O)n(CCCN3CCOCC3)c3c(c2cc1OCCCN)C(=O)c1cc2c(cc1-3)OCO2 | 300 nM | 300 nM | 400 nM | 200 nM | 300 nM
– | – | – | – | – | – | – | COc1cc2c3c(n(CCCNCCO)c(=O)c2cc1OC)-c1cc2c(cc1C3=O)OCO2 [LMP-744] | – | – | – | 40 nM | –
– | – | – | – | – | Dose-dependent effect | Active | CCNCCCOc1cc2c3c(n(CCCN4CCOCC4)c(=O)c2cc1OC)-c1cc2c(cc1C3=O)OCO2 | – | – | – | – | –
– | – | 40 nM | – | 100 nM | – | Active | COc1cc2c(=O)n(CCCN3CCOCC3)c3c(c2cc1OCCCN1CCCC1)C(=O)c1cc2c(cc1-3)OCO2 | – | 300 nM | 1200 nM | 200 nM | –
– | – | 200 nM | 1100 nM | 40 nM | Dose-dependent effect | Active | COc1cc2c(=O)n(CCCN3CCOCC3)c3c(c2cc1OCCCN1CCCCC1)C(=O)c1cc2c(cc1-3)OCO2 | 400 nM | 9600 nM | 5400 nM | 30 nM | 300 nM
> 111000 nM | – | – | – | – | Dose-dependent effect | Active | COc1cc2c(=O)n(CCCN3CCOCC3)c3c(c2cc1OCCCN1CCN(C)CC1)C(=O)c1cc2c(cc1-3)OCO2 | – | – | – | – | –
– | – | – | – | – | Dose-dependent effect | Active | COc1cc2c(=O)n(CCCN3CCOCC3)c3c(c2cc1OCCCN(C)C)C(=O)c1cc2c(cc1-3)OCO2 | – | – | – | – | –
> 111000 nM | Active | 20 nM | 100 nM | 20 nM | – | – | COc1cc2c(=O)n(CCCN3CCOCC3)c3c(c2cc1OCCCN1CCOCC1)C(=O)c1cc2c(cc1-3)OCO2 | 100 nM | 200 nM | 700 nM | 100 nM | 30 nM
